Among the data in ChEMBL document CHEMBL1124420, “Structure-activity relationships of pyrimidine nucleosides as antiviral agents for human immunodeficiency virus type 1 in peripheral blood mononuclear cells” (J Med Chem, 1989) are EC50 and IC50 values, retold here.

Test [1] deals with Human immunodeficiency virus 1. Kind of test: Antiviral activity against HIV I strain (LAV) in human peripheral blood mononuclear (PBM) cells. Type of test: functional, organism-based. An outline of the steps:
(§1)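 Human PBM cells from normal donors, mitogen-stimulated for 3 days (10⁶ cells/mL), were infected with HIV-1 LAV at about 100 TCID₅₀/mL. Drugs at various concentrations were added about 45 min post-infection, in fungizone-free medium. On day 5, virus was pelleted from the clarified supernatant and its reverse transcriptase activity measured. EC₅₀ came from the median effect method, and active compounds were retested with different donor cells.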

Test [2] in a line: Cytotoxic effect in uninfected human peripheral blood mononuclear (PBM) cells.
Test [3] can be described thus: Antiviral activity against HIV I strain (LAV) in human peripheral blood mononuclear (PBM) cells; Range is 0.081 - 0.22. Type of test: functional. An outline of the steps: as §1
Test [4] in a line: Antiviral activity against HIV I strain (LAV) in human peripheral blood mononuclear (PBM) cells; Range is 0.66 - 1.19. The format is functional. An outline of the steps:
as §1

The nature of test [5]: Antiviral activity against HIV I strain (LAV) in human peripheral blood mononuclear (PBM) cells; Range is 0.056 - 1.00. Type of test: functional. Put shortly:
as §1

Test [6] in a line: Antiviral activity against HIV I strain (LAV) in human peripheral blood mononuclear (PBM) cells; Range is 68.3 - 79.9. The format is functional. Put shortly:
as §1

The subject of test [7] is Moloney murine leukemia virus. Kind of test: Antiviral activity against Moloney murine leukemia virus. The format is functional. The note with it: read-out: ED50 (the source's name).
Test [8] is described as follows: Antiviral activity against HIV-1 in human peripheral blood mononuclear (PBM) cells. The format is functional. As to conditions: read-out: ED50 (the source's name).
Test [9] can be described thus: Antiviral activity against HIV I strain (LAV) in human peripheral blood mononuclear (PBM) cells; Range is 0.18 - 0.46. Type of test: functional.
Test [10] in a line: Antiviral activity against HIV I strain (LAV) in human peripheral blood mononuclear (PBM) cells; Range is 0.009 - 0.04. The format is functional. Put shortly:
as §1

Test [11] in a line: Antiviral activity against HIV I strain (LAV) in human peripheral blood mononuclear (PBM) cells; Range is 0.002 - 0.009. The format is functional. An outline of the steps:
as §1

Take `Cc1cn([C@H]2C[C@H](O)[C@@H](CN=[N+]=[N-])O2)c(=O)[nH]c1=O`: the EC50 in test [1] stood at 8.6 µM. Also, the IC50 (usually the concentration needed to halve the response being measured) in [2] was above 100 µM.
For `Cc1cn([C@H]2C[C@H](I)[C@@H](CO)O2)c(=O)[nH]c1=O` the same measures were 46.3 µM and above 100 µM.
In test [1], `O=c1ccn([C@H]2CC[C@@H](CO)O2)c(=O)[nH]1` showed an EC50 of 96.8 µM.
The molecule `CCc1cn(C2C[C@@H](I)[C@@H](CO)O2)c(=O)[nH]c1=O` (stereo partly specified) returned an EC50 in test [1] of 86 µM. The molecule further had an IC50 in test [2] above 100 µM.
Turning to `O=c1ccn(C2C[C@@H](I)[C@@H](CO)O2)c(=O)[nH]1` (stereo partly specified), in [1], the EC50 came to 12.1 µM. This molecule yielded an IC50 in test [2] above 100 µM.
For `CCCc1cn(C2C[C@@H](N=[N+]=[N-])[C@@H](CO)O2)c(=O)[nH]c1=O` (stereo partly specified) the same measures were 63 µM and above 100 µM.
Turning to `CCc1cn(C2C[C@@H](O)[C@@H](CN)O2)c(=O)[nH]c1=O` (stereo partly specified), in test [1], the EC50 was found to be 94.3 µM. In test [2], this molecule came in with a half-inhibitory concentration (IC50) above 10 µM.
In test [1], `[N-]=[N+]=N[C@@H]1CC(c2cnc(O)nc2O)O[C@@H]1CO` (stereo partly specified) came in with an EC50 above 100 µM. In test [2], this molecule returned an IC50 above 100 µM.
As for `[N-]=[N+]=N[C@H]1C[C@H](n2cc(Br)c(=O)[nH]c2=O)O[C@@H]1CO`, in [1], the EC50 is 1.04 µM. Also, the IC50 in [2] was above 100 µM.
`Cc1cn([C@H]2C[C@H](N=[N+]=[N-])[C@@H](CO)O2)c(=O)nc1N` registered an EC50 in [3] of 0.081 µM. Further, the IC50 in test [2] was above 200 µM.
In turn, `[N-]=[N+]=N[C@H]1C[C@H](n2ccc(N)nc2=O)O[C@@H]1CO` yielded an EC50 in [4] of 0.66 µM. Further, in test [2], the IC50 is above 400 µM.
Regarding `CCc1cn([C@H]2C[C@H](N=[N+]=[N-])[C@@H](CO)O2)c(=O)[nH]c1=O`, in [2], the IC50 amounted to 1000 µM. In [5], this molecule gave an EC50 of 0.056 µM.
On to `CCc1cn([C@H]2CC[C@@H](CO)O2)c(=O)[nH]c1=O`, for which the EC50 in test [1] worked out at 4.9 µM. This molecule displayed an IC50 in test [2] above 100 µM.
Taken in the same sequence, the figures for `N[C@H]1C[C@H](n2ccc(=O)[nH]c2=O)O[C@@H]1CO` were 60 µM and above 100 µM.
Taken in the same sequence, the figures for `Nc1ncc([C@H]2CC[C@@H](CO)O2)c(O)n1` were above 100 µM and above 100 µM.
Taken in the same sequence, the figures for `OC[C@@H]1C=C[C@H](c2cnc(O)nc2O)O1` were above 100 µM and above 100 µM.
`CCc1cn([C@H]2C=C[C@@H](CO)O2)c(=O)[nH]c1=O` showed an EC50 in [1] of 75.7 µM. Also, the IC50 in [2] was above 100 µM.
Taken in the same sequence, the figures for `Cc1cn([C@H]2C[C@H](O)[C@@H](CN)O2)c(=O)[nH]c1=O` were 77.4 µM and above 100 µM.
Taken in the same sequence, the figures for `[N-]=[N+]=N[C@@H]1CC(n2cc(I)c(=O)[nH]c2=O)O[C@@H]1CO` (stereo partly specified) were 1.14 µM and above 100 µM.
With `CCc1cn(C2C[C@@H](N)[C@@H](CO)O2)c(=O)[nH]c1=O` (stereo partly specified), in test [1], the EC50 is 54.9 µM. Further, in [2], the IC50 is above 100 µM.
With `[N-]=[N+]=N[C@@H]1CC(n2cc(/C=C/Br)c(=O)[nH]c2=O)O[C@@H]1CO` (stereo partly specified), the EC50 in test [1] was above 100 µM. This molecule gave an IC50 in test [2] above 100 µM.
Regarding `CCc1cn(C2C[C@@H](O)[C@@H](CN=[N+]=[N-])O2)c(=O)[nH]c1=O` (stereo partly specified), in test [1], the EC50 was above 100 µM. The IC50 in test [2] was above 100 µM.
Consider `[N-]=[N+]=NC[C@H]1OC(n2ccc(=O)[nH]c2=O)C[C@H]1O` (stereo partly specified), for which the EC50 in test [1] was above 100 µM. The molecule also returned an IC50 in [2] above 100 µM.
In turn, `NC[C@H]1OC(n2ccc(=O)[nH]c2=O)C[C@H]1O` (stereo partly specified) returned an EC50 in test [1] above 100 µM. The molecule further showed an IC50 in test [2] above 100 µM.
Molecule `Cc1cn([C@H]2CC[C@@H](CO)O2)c(=O)[nH]c1=O` displayed an EC50 in test [1] of 0.17 µM. Besides, in test [2], the IC50 is above 100 µM.
Turning to `O=c1ccn([C@H]2C=C[C@@H](CO)O2)c(=O)[nH]1`, in [2], the IC50 was above 100 µM. For the same molecule, the EC50 in test [6] was 68.3 µM.
As to `Cc1cn([C@H]2C[C@H](N)[C@@H](CO)O2)c(=O)[nH]c1=O` [3-AMINO- 3-DEOXYTHYMIDINE], the EC50 in test [1] is above 100 µM. The IC50 in test [2] was above 100 µM.
As to `[N-]=[N+]=N[C@H]1C[C@H](n2ccc(=O)[nH]c2=O)O[C@@H]1CO` [NAVURIDINE], the values for the EC50 in [7], in test [8] and in test [9] were 52 µM, 0.178 µM and 0.18 µM, respectively. Moreover, the IC50 in [2] is 1000 µM.
Consider `Cc1cn([C@H]2C=C[C@@H](CO)O2)c(=O)[nH]c1=O` [STAVUDINE], for which the IC50 in [2] turned out to be 70 µM. The same molecule registered an EC50 in test [10] of 0.009 µM.
For `Cc1cn([C@H]2C[C@H](N=[N+]=[N-])[C@@H](CO)O2)c(=O)[nH]c1=O` [ZIDOVUDINE], the IC50 in test [2] turned out to be 200 µM. This molecule yielded an EC50 in [11] of 0.002 µM.
